A word on the IC50: it is the concentration that inhibits the measured activity by half.

Active and inactive are the calls of the source. The calls are words filed in the database; no cut-off is given here.

The subject of one series is K562. As to the kind of experiment: Cytotoxicity against imatinib-sensitive human K562 cells assessed as decrease in cell viability after 24 hrs by XTT assay. The following applies: K562, 24 h. The class given is functional, cell-based. An outline of the steps: (§1)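 K562R (imatinib-resistant) or K562S cells seeded at 1×10^4/well in phenol red-free RPMI, left 24 h, then exposed 24 h to various concentrations. XTT reagent added, 2 h incubation, absorbance at 450 nm; IC50 reported. Mean ± SD, four experiments in triplicate.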
For orientation: Tetrazolium dyes change colour on reduction, which living cells bring about.

Series [1] has as its system K-562R. As to the kind of experiment: Cytotoxicity against human K562R cells assessed as decrease in cell viability after 24 hrs by XTT assay. The class given is functional, cell-based. An outline of the steps:
as §1

A further series addresses T1, Heme oxygenase 1 (Rattus norvegicus, UniProt P06762).
T1 sequence (P06762 whole entry): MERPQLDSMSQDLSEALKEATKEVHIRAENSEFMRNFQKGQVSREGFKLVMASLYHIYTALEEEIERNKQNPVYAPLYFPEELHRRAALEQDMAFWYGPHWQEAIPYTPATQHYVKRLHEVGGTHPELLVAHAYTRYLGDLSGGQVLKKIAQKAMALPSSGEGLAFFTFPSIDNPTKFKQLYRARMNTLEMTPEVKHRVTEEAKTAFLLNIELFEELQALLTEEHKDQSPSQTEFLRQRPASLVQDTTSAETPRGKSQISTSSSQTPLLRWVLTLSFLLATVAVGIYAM
In words: Inhibition of heme oxygenase 1 in Sprague-Dawley rat spleen microsomal fraction assessed as decrease in bilirubin formation using hemin as substrate after 60 mins by spectrophotometric method.

Series [2] concerns the target T2, Heme oxygenase 1 (Homo sapiens) (UniProt P09601).
T2 sequence (whole entry): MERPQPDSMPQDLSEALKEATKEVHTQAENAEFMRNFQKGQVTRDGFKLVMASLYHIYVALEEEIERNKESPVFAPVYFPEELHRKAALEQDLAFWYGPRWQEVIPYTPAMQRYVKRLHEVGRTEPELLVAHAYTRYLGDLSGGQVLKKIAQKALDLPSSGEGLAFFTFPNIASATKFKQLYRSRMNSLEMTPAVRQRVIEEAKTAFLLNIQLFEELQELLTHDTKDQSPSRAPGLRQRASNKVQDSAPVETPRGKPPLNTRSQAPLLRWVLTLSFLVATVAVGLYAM
In words: Inhibition of heme oxygenase 1 in human K562R cell lysates assessed as decrease in bilirubin formation at 10 uM after 60 mins by spectrophotometric method. In a few lines:
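Intact K562R cells treated 24 h at 10 μM, then lysate (1 mg/mL) assayed. Mix: 20 mM Tris-HCl pH 7.4, liver biliverdin reductase 0.5–2 mg/mL, 1 mM NADPH, G6P/G6PDH, 25 μM hemin. 60 min at 37 °C in the dark, chloroform extraction, bilirubin by OD 464–530 nm. Mean ± SD, four experiments in triplicate.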

The subject of series [3] is K-562R. As to the kind of experiment: Induction of ROS production in human K562R cells at 10 uM by DCFH-DA dye based spectrofluorometric method. The class given is functional, cell-based. In a few lines: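 K562R cells (RPMI-1640, 10% FBS, 37 °C, 5% CO2) treated 24 h at 10 μM, then probed with DCFH-DA. DCF fluorescence read at excitation 488 nm, emission 525 nm, normalized to total protein (F.I./mg protein). Mean ± SD, four experiments in triplicate.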

Series [4] concerns the target Bcr/Abl fusion protein (Homo sapiens) (UniProt P00519+P11274). As to the kind of experiment: Inhibition of BCR-ABL in human K562R cells assessed as decrease in CrKL phosphorylation at 10 uM by immuno blot analysis. The class given is cell-based. In a few lines:
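K562R cells treated 24 h at 10 μM and lysed. 20 μg protein separated on SDS-PAGE, transferred to nitrocellulose and probed with anti-CrkL and anti-pCrkL (1:1,000), then infrared-dye secondary antibody. Densitometry gives pCrkL/CrkL ratio as fold of untreated control. Four experiments in triplicate.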

The subject of a further series is Lymphocyte. As to the kind of experiment: Cytotoxicity against human lymphocytes assessed as decrease in cell viability at 10 uM after 24 hrs by XTT assay. The class given is cell-based. An outline of the steps: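 Lymphocytes from healthy volunteers isolated on Ficoll–Paque, grown in RPMI-1640 with 10% FBS and 1% penicillin/streptomycin at 37 °C, 5% CO2, and treated 24 h at 10 μM.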

Series [5] relates to K-562R. As to the kind of experiment: Induction of apoptosis in human K562R cells assessed as viable cells at 10 uM by Annexin V staining-based flow cytometry (reference value: 81.13%). The class given is functional. The note with it: read-out: Activity.
The test system of series [6] is K-562R. In words: Induction of apoptosis in human K562R cells assessed as early apoptotic cells at 10 uM by Annexin V staining-based flow cytometry (reference value: 8.51%). The class given is functional.
In series [7] the test system is K-562R. As to the kind of experiment: Induction of apoptosis in human K562R cells assessed as late apoptotic cells at 10 uM by Annexin V staining-based flow cytometry (reference value: 9.49%). Format: functional. (In general: Flow cytometry measures light scatter and fluorescence of single cells or particles in a stream.)
The subject of series [8] is K-562R. In words: Induction of apoptosis in human K562R cells assessed as necrotic cells at 10 uM by Annexin V staining-based flow cytometry (reference value: 0.87%). Format: functional.
Series [9] deals with K-562R. In words: Effect on heme oxygenase 2 mRNA levels in human K562R cells at 10 uM by qRT-PCR method. Format: functional, cell-based. An outline of the steps:
(§2)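 K562R cells treated 24 h at 10 μM, rinsed in cold PBS and lysed in Trizol. HO-1 and HO-2 mRNA measured by real-time PCR alongside GAPDH. Mean ± SD, four experiments in triplicate.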
(In general: Quantitative PCR measures a nucleic acid by following its amplification.)

Series [10] concerns the target T2, Heme oxygenase 1 (Homo sapiens). As to the kind of experiment: Inhibition of heme oxygenase 1 in human K562R cells assessed as decrease in HO-1 mRNA levels at 10 uM by qRT-PCR method. Format: cell-based. An outline of the steps:
as §2

Bcr/Abl fusion protein (Homo sapiens), sequence (P00519 whole entry, looked up, the tested form may be a part): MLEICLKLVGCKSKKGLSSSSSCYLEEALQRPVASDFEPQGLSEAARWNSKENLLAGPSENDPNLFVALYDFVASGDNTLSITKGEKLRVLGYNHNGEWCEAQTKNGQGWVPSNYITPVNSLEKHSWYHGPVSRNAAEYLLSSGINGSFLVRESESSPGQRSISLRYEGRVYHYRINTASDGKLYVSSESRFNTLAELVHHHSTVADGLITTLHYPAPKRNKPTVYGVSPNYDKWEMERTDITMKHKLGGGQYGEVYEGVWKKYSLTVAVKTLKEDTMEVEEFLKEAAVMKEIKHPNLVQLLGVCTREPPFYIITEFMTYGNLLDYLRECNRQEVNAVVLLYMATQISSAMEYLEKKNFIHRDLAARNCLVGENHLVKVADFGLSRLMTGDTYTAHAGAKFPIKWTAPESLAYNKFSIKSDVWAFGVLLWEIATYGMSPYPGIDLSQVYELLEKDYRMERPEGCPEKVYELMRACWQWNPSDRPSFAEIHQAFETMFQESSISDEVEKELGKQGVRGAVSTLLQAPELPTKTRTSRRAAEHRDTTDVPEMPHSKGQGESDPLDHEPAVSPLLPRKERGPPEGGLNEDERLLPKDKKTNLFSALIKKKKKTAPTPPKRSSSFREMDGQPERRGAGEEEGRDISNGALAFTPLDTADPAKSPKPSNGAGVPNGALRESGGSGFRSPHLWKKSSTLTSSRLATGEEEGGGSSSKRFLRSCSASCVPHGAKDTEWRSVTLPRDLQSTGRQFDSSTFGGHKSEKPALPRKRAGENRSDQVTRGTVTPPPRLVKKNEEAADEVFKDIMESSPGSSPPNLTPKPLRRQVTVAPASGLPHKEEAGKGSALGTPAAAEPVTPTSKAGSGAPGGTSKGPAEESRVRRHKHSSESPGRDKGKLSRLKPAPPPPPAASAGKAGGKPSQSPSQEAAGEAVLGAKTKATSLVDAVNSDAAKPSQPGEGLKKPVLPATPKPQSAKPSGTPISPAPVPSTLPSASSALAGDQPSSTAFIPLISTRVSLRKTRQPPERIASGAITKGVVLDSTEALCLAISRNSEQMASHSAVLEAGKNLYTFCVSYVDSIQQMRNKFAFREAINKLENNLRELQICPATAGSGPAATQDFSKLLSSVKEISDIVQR
Bcr/Abl fusion protein (Homo sapiens), sequence (P11274 whole entry, looked up, the tested form may be a part): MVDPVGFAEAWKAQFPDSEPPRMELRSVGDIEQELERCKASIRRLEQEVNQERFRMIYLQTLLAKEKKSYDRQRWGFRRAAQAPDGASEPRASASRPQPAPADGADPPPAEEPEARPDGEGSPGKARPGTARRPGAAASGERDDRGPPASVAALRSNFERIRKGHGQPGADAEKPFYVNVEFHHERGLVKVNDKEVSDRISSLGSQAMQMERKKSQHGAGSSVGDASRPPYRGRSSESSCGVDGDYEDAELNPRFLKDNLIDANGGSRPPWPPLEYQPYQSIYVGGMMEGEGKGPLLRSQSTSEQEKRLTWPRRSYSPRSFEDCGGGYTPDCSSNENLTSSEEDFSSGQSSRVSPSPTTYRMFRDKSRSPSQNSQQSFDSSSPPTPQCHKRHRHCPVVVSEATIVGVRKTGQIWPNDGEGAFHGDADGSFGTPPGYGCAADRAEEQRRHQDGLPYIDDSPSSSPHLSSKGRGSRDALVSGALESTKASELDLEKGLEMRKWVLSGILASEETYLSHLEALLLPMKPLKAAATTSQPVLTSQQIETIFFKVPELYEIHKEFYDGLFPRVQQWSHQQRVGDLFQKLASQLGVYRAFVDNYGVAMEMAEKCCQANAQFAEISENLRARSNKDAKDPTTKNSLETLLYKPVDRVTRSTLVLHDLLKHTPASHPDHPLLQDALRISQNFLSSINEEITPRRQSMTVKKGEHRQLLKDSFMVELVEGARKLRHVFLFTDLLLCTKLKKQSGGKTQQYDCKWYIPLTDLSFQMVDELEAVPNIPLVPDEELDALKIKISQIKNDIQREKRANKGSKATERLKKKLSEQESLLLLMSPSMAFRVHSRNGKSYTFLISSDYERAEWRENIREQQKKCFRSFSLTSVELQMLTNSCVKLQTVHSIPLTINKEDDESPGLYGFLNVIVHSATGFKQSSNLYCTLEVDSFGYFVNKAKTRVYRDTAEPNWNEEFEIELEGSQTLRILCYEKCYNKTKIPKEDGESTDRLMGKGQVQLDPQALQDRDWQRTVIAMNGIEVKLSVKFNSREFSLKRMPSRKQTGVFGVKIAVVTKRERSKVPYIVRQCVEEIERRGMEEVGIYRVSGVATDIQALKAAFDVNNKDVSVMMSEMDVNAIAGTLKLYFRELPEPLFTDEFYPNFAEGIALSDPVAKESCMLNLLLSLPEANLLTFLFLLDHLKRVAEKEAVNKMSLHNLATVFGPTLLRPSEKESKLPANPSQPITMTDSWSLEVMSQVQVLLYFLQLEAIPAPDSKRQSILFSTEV

In the case of `Cc1ccc(NC(=O)c2ccc(OCCCCn3ccnc3)cc2)cc1Nc1nccc(-c2cccnc2)n1`, the half-maximal inhibitory concentration (IC50) with K562 was 49.9 µM; with K-562R [1] it was 99.4 µM; at Heme oxygenase 1, 66.2 µM.

Regarding `Ic1ccc(OCCCCn2ccnc2)cc1`, the values for the IC50 in the series with K562 and with K-562R [1] were 69.1 µM and 84.4 µM, respectively. Besides, the inhibition result in series [2] is “Active”. Further, the outcome in the series with K-562R [3] was Active.

Take `COc1ccc(C(=O)Nc2ccc(C)c(Nc3nccc(-c4cccnc4)n3)c2)cc1OCCCCn1ccnc1`: the half-inhibitory concentration (IC50) in the series with K562 was found to be 10.1 µM; with K-562R [1] it was 18.7 µM; on Heme oxygenase 1, 15.1 µM. For the same compound, the inhibition result in series [4] and in series [2] was “Active” each time. Moreover, the Activity result in the series with Lymphocyte was “Non-Toxic”; in the series with K-562R [6], 5.4%; with K-562R [7] it was 39.5%; in the series on K-562R [8] it was 3.85%. The viability at 10 µM with K-562R [5] came out at 51.3%. Also, in the series on K-562R [9], the outcome was inactive. In the series with K-562R [3], the outcome was Active.

As to `Cc1ccc(NC(=O)c2ccc(I)cc2OCCCCn2ccnc2)cc1Nc1nccc(-c2cccnc2)n1`, the IC50 came to 57.4 µM in the series on K562, 51.8 µM in the series with K-562R [1] and 15.1 µM at Heme oxygenase 1.

Regarding `Cc1ccc(NC(=O)c2cc(Br)cc(OCCCCn3ccnc3)c2)cc1Nc1nccc(-c2cccnc2)n1`, the half-maximal inhibitory concentration (IC50) came out at 6.5 µM with K562, 19.1 µM in the series with K-562R [1] and 28.6 µM at Heme oxygenase 1. For the same compound, the inhibition entry in series [4] and in series [2] was “Active” each time. The Activity entry is “Non-Toxic” in the series with Lymphocyte, 1.55% with K-562R [6], 47.6% in the series with K-562R [7] and 9.65% in the series on K-562R [8]. Besides, the viability at 10 µM with K-562R [5] was 41.2%. Moreover, the outcome in the series with K-562R [9] was inactive. The result with K-562R [3] was Active.

On to `Cc1ccc(NC(=O)c2cc(I)ccc2OCCCCn2ccnc2)cc1Nc1nccc(-c2cccnc2)n1`, for which the IC50 in the series with K562 was 66.5 µM; in the series on K-562R [1] it was 81.7 µM; at Heme oxygenase 1, 38.9 µM.

For the compound `Cc1ccc(OCCCCn2ccnc2)c(C(=O)Nc2ccc(C)c(Nc3nccc(-c4cccnc4)n3)c2)c1`, the IC50 turned out to be 59.5 µM in the series with K562, 48.6 µM with K-562R [1] and 0.95 µM at Heme oxygenase 1.

On to `Cc1ccc(NC(=O)c2ccc(Br)cc2OCCCCn2ccnc2)cc1Nc1nccc(-c2cccnc2)n1`, for which the IC50 in the series with K562 worked out at 66.1 µM; in the series on K-562R [1], 44.6 µM; at Heme oxygenase 1, 0.95 µM. Also, the inhibition entry in series [4] is “Active”.

For the compound `COc1cc(C(=O)Nc2ccc(C)c(Nc3nccc(-c4cccnc4)n3)c2)ccc1OCCCCn1ccnc1`, the results for the half-maximal inhibitory concentration (IC50) with K562, with K-562R [1] and at Heme oxygenase 1 were 29.5 µM, 27.1 µM and 56.6 µM, respectively. The inhibition result in series [4] is “Active”. For the same compound, the Activity result with Lymphocyte is “Non-Toxic”; in the series on K-562R [6], 4.4%; in the series on K-562R [7], 32.3%; in the series on K-562R [8] it was 2.9%. In addition, the viability at 10 µM with K-562R [5] amounted to 60.4%.

Regarding `Brc1cccc(OCCCCn2ccnc2)c1`, the IC50 worked out at 68.3 µM in the series on K562 and 81.7 µM with K-562R [1]. Besides, the inhibition result in series [2] was “Active”. Further, in the series on K-562R [3], the outcome was Active.

Consider `Cc1ccc(N)cc1Nc1nccc(-c2cccnc2)n1`, for which the IC50 at Heme oxygenase 1 was more than 100 µM.

On to `Cc1ccc(NC(=O)c2ccccc2OCCCCn2ccnc2)cc1Nc1nccc(-c2cccnc2)n1`, for which the half-inhibitory concentration (IC50) in the series with K562 was 47.5 µM; in the series with K-562R [1], 83.4 µM; on Heme oxygenase 1 it was 28 µM.

Turning to `Cc1ccc(NC(=O)c2ccc(OCCCCn3ccnc3)c(Br)c2)cc1Nc1nccc(-c2cccnc2)n1`, the 50% inhibitory concentration (IC50) in the series with K562 is 12 µM; with K-562R [1], 31.8 µM; at Heme oxygenase 1, 0.92 µM. The inhibition entry in series [4] is “Active”. Further, the Activity entry is “Non-Toxic” in the series with Lymphocyte, 2.3% with K-562R [6], 13.15% in the series with K-562R [7] and 0.65% in the series on K-562R [8]. Further, the viability at 10 µM with K-562R [5] worked out at 83.8%.

For `COc1ccc(C(=O)Nc2ccc(C)c(Nc3nccc(-c4cccnc4)n3)c2)c(OCCCCn2ccnc2)c1`, the IC50 in the series on K562 turned out to be 58.9 µM; in the series on K-562R [1], 46.6 µM; at Heme oxygenase 1 it was 61.6 µM.

With `Cc1ccc(NC(=O)c2ccc(OCCCCn3ccnc3)c(I)c2)cc1Nc1nccc(-c2cccnc2)n1`, the results for the 50% inhibitory concentration (IC50) in the series on K562, in the series with K-562R [1] and at Heme oxygenase 1 were 32.5 µM, 52.4 µM and 74.9 µM, respectively. For the same compound, the inhibition result in [4] is “Active”.

On to `Cc1ccc(NC(=O)c2cccc(OCCCCn3ccnc3)c2)cc1Nc1nccc(-c2cccnc2)n1`, for which the IC50 was 74.6 µM in the series on K562, 63.4 µM in the series on K-562R [1] and 38.5 µM on Heme oxygenase 1.

Consider `Cc1ccc(NC(=O)c2ccc([N+](=O)[O-])c(OCCCCn3ccnc3)c2)cc1Nc1nccc(-c2cccnc2)n1`, for which the IC50 came out at 25 µM in the series on K562, 47.6 µM in the series on K-562R [1] and 4.03 µM at Heme oxygenase 1. Besides, in series [4], the inhibition result was “Active”. For the same compound, the Activity entry in the series with Lymphocyte is “Non-Toxic”; with K-562R [6] it was 2.15%; in the series with K-562R [7] it was 14.2%; in the series on K-562R [8] it was 1.25%. Also, the viability at 10 µM in the series on K-562R [5] stood at 82.4%.

In the case of `Cc1ccc(NC(=O)c2ccc(CN3CCN(C)CC3)cc2)cc1Nc1nccc(-c2cccnc2)n1` [IMATINIB], the IC50 with K562 was 1 µM; in the series on K-562R [1], 98.8 µM; at Heme oxygenase 1, more than 100 µM. Further, the viability at 10 µM in the series on K-562R [5] was 89.4%. Also, the Activity in the series with K-562R [6] turned out to be 6.25%; with K-562R [7], 3.6%; with K-562R [8] it was 0.79%. In addition, the inhibition result in [2] was “Active”. In series [10], the inhibition entry was “inactive”. Moreover, the result with K-562R [3] was inactive.

The values above are taken from ChEMBL document CHEMBL4265959, “Targeting heme Oxygenase-1 with hybrid compounds to overcome Imatinib resistance in chronic myeloid leukemia cell lines” (Eur J Med Chem, 2018).
